Our source for the inhibition and Activity values is ChEMBL document CHEMBL1177748, “Homo- and heptanor-sterols and tremulane sesquiterpenes from cultures of Phellinus igniarius” (2010).

Activity calls are given as the source filed them. The rule behind the calls is not given here.

In test [1] the target is T1, Tyrosine-protein phosphatase non-receptor type 1 (Homo sapiens) (UniProt P18031).
T1 sequence (whole entry): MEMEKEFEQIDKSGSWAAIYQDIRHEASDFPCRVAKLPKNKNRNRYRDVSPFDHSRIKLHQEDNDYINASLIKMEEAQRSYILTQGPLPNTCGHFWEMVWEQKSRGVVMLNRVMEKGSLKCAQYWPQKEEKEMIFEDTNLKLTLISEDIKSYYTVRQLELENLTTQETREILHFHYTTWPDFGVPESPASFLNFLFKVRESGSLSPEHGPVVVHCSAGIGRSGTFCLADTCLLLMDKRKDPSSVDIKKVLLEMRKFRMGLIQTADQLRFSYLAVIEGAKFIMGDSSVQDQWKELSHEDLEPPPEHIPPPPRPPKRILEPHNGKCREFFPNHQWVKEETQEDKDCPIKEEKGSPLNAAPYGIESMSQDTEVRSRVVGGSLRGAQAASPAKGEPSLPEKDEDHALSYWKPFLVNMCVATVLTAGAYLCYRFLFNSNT
Nature of the test: Inhibition of PTB1B at 10 uM.

The species entered for test [2] is Rattus norvegicus. Nature of the test: Inhibition of platelet-activating factor-induced beta-glucuronidase release in rat PMNC at 10 uM. The class given is functional.
Test [3] concerns Human immunodeficiency virus 1. As to the kind of experiment: Antiviral activity against HIV1 assessed as inhibition of viral replication at 10 uM. The class given is functional, organism-based.
Test [4] has as its system Thoracic aorta. As to the kind of experiment: Vasodilating activity in Langendorff-perfused Sprague-Dawley rat thoracic aorta assessed as relaxation of phenylephrine-induced vasoconstriction at 10 uM relative to untreated control. The class given is functional. More on the design: scale not given: the % may be the effect or the level left. Put shortly: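 Thoracic aortic rings were taken from Langendorff-perfused Sprague-Dawley rats weighing 200 ± 20 g. Rings were precontracted with phenylephrine, and isotonic tension was recorded. Compounds were tested at 10^-5 M. The relaxing rate was expressed as a percentage relative to the blank control.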

Test [5] has as its system PC-12. As to the kind of experiment: Neuroprotective activity against glutamate-induced neurotoxicity in rat PC12 cells at 10 uM. The class given is functional, cell-based.
In test [6] the test system is Liver microsomes. Nature of the test: Antioxidant activity against Fe2+-cystine induced lipid peroxidation in rat liver microsomes at 10 uM. The following applies: Microsome. The class given is functional. A general note: Liver microsomes are a subcellular fraction often used to study metabolism.

As to `C[C@H]1CC[C@H](CO)[C@H](CO)C2=C[C@](C)(CO)C[C@H]21`, the inhibition result in test [1], in test [2], in test [3], in test [5] and in test [6] was “inactive” in each case. For the same molecule, in test [4], the Activity stood at 35.7%.

For `COc1ccc(CCN(C)CCCC(C#N)(c2ccc(OC)c(OC)c2)C(C)C)cc1OC` (stereo not given) [VERAPAMIL], the Activity in test [4] turned out to be 83.3%.

Regarding `C[C@H]1CCC2=C(COC2=O)[C@@]2(O)CC(C)(C)C[C@@H]12`, the inhibition entry in test [1], in test [2], in test [3], in test [5] and in test [6] was “inactive” in each case. Also, the Activity in test [4] is given as 46.6%.

With `C[C@H]1CC[C@H](CO)[C@H](CO)C2=C[C@@](C)(CO)C[C@H]21`, the inhibition result in test [1], in test [2], in test [3], in test [5] and in test [6] was “inactive” in each case. The Activity in test [4] is listed as 45.4%.

For `CC1(C)OCC2=CC[C@H]3C(C)(C)[C@@H](O)CC[C@]3(C)[C@H]2CO1`, the inhibition entry in test [1], in test [2], in test [3], in test [5] and in test [6] was “inactive” each time. For the same molecule, in test [4], the Activity is listed as 32.1%.
